Bioassay records deposited in PubChem BioAssay by several laboratories.
Rows were chosen to be rich in hits. Some 2.5% of all compounds tested hit in one or more screens of this group.
TRPC4 inh = TRPC4 (mouse) channel inhibition; hit rate 0.39% among 300,000; HEK293 TRPC4beta/mu-opioid, DAMGO-evoked Fluo4 calcium flux; active compounds read low; B-score at 10 µM; Q9QUQ5;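 active means B-score over 3 SD under the library average, no early fluorescence shift, positive overall ratio signal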
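Assay system: HEK293 cells with stable TRPC4beta plus mu-opioid receptor expression. Dosing: single dose. Measured by: Fluo4 Ca2+ flux fluorescence. Also added: DAMGO in two steps, submaximal then maximal. Read-out: B score from integrated Fluo4 fluorescence ratio.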
Platelet DG rel = platelet dense granule release activity | human platelet-rich plasma, SFLLRN dense granule ATP release, luminescence | inhibition, %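 (compounds screened at 7.5 µM in platelet-rich plasma)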 | hit rate 0.22% among 300,000;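 active means mean replicate score, as percent of positive control, at or above 50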
TRPC6 activator = mouse TRPC6 channel activation; Q61143; HEK293-TRPC6 membrane potential dye fluorescence; active compounds read high; B-score at 10 µM; hit rate 0.13% among 310,000; AID 2550;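 active means B-score of the integrated fluorescence ratio above library mean plus 3 SD, and starting fluorescence ratio within library mean plus 5 SD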;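 further: higher score means more depolarization so channel activation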
Target sequence (Q61143 whole entry, looked up): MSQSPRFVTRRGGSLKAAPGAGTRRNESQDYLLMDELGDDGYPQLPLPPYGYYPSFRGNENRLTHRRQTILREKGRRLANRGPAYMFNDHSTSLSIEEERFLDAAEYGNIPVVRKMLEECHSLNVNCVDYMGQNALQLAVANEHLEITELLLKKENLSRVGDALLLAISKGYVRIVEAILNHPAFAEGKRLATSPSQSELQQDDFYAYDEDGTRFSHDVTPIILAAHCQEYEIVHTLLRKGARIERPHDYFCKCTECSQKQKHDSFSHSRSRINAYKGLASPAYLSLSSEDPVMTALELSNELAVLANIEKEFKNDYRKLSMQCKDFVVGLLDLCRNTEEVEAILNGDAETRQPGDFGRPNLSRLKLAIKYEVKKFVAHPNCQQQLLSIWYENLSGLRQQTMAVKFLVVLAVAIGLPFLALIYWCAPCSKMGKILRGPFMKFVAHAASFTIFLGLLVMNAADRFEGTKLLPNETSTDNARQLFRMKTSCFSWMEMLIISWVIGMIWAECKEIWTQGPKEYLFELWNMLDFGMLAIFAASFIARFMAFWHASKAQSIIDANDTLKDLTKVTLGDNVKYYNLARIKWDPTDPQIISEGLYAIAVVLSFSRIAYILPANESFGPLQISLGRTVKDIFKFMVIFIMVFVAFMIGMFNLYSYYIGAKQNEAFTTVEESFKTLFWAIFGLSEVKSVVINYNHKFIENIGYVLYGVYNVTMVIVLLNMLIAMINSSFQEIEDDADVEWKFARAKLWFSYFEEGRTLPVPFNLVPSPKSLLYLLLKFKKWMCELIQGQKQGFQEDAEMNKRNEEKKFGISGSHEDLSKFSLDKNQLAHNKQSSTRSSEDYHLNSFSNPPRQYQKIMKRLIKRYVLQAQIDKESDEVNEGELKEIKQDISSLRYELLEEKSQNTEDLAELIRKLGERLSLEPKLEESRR
TRPC6 inh = blocks the mouse TRPC6 cation channel | HEK293-TRPC6, membrane potential dye, ACh-evoked depolarization; active compounds read low | B-score at 10 µM | hit rate 1.1% among 310,000 | AID 2553;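 active means B-score under library mean minus 3 SD, initial fluorescence not abnormally high, positive integrated signal ratio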;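 further: B-score derived from integrated fluorescence ratio over the kinetic read; more negative B-score means stronger inhibition of depolarization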
TRPC4 agonist = TRPC4 (mouse) channel activation; AID 2237; B-score at 10 µM; hit rate 0.49% among 310,000; HEK293 TRPC4beta/mu-opioid, Fluo4 calcium fluorescence; active compounds read high;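 active means B-score above 5 SD of library B-scores, and initial fluorescence ratio not above library mean plus 5 SD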;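 further: positive B-score marks a calcium rise read as TRPC4 activation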
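Technique: kinetic Fluo4 calcium fluorescence; Test system: TRPC4beta and mu-opioid receptor HEK293 stable cells; Measure: B-scored integrated calcium fluorescence ratio; Benchmarks: low control buffer alone, high control maximal DAMGO; Schedule: 45 min room-temperature Fluo4 loading, 110 s read.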
TRPC4 potent = allosteric potentiators of mouse TRPC4 channel | Q9QUQ5 | HEK293 TRPC4beta/mu-opioid, DAMGO EC20, Fluo-4 Ca2+ flux; active compounds read high | B-score at 10 µM | hit rate 0.42% among 310,000 | AID 2227;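 active means B-score of calcium response area above 5 SD of library B-scores, with initial fluorescence ratio within 5 SD of library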;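 further: B-score of integrated fluorescence ratio over time as area under calcium response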
TRPC4 sel inh 2 = second check of whether TRPC6 inhibitors also affect mouse TRPC4 | shares compounds with TRPC6 inh | HEK293 TRPC4/MOR, membrane potential dye fluorescence; channel activated by saturating DAMGO dose | inhibition, % at 10 µM | hit rate 42% among 920 | AID 2776;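 active means compounds whose fluorescence signal differed from control wells by over 3 SD, either direction, in both duplicate plates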
TRPC4 spec = selectivity of TRPC6 inhibitors: effect on mouse TRPC4; AID 2777; shares compounds with TRPC6 inh; hit rate 61% among 920; HEK293 TRPC4/mu-opioid, membrane potential fluorescence; activity change, negative = inhibition, % at 10 µM;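 active means rise or fall in signal beyond 3 SD of buffer-only wells in both replicate plates, either sign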;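 further: integrated kinetic ratio of fluorescence range over baseline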
HEK293 MPD ctr 2-1 = second check of TRPC6 inhibitor effects in parental HEK293 cells; shares compounds with TRPC6 inh; parental HEK293 membrane potential dye fluorescence; maximal acetylcholine challenge after compound addition; signal change vs control, % at 10 µM; hit rate 31% among 920; AID 2779;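 active means membrane potential signal moving either way by over 3 SD of the maximum-effect control, in both duplicate plates, meaning non-specific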
HEK293 MPD ctr-1 = counter-screen for TRPC6 inhibitors: effect in parental HEK293 cells; shares compounds with TRPC6 inh; membrane potential signal change, % at 10 µM; parental HEK293 membrane potential dye fluorescence; hit rate 60% among 920;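 active means membrane potential signal shifting up or down by more than 3 SD of buffer-only wells, on both duplicate plates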
HEK293 MPD ctr-2 = parental HEK293 nonspecific activity of TRPC6 modulators. hit rate 51% among 2,400. shares compounds with TRPC6 inh. membrane potential dye fluorescence. membrane potential signal change, % at 10 µM;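 active means membrane potential signal moves up or down beyond 5 SD from buffer-only wells, on both duplicate plates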
HEK293 MPD ctr 2-2 = second check of TRPC6 modulator effects in parental HEK293 cells; shares compounds with TRPC6 inh; membrane potential dye fluorescence; after compound, maximal acetylcholine stimulation; inhibition, % at 10 µM; hit rate 14% among 2,400;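 active means membrane potential signal drops by more than 5 SD from the mean control signal, in both duplicate plates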;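 further: plate controls were acetylcholine ECmax control wells for no effect and buffer only wells for full effect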
TRPC4/MOR mod = mouse TRPC4 off-target activity of TRPC6 modulators; shares compounds with TRPC6 inh; HEK293 TRPC4/mu-opioid, membrane potential fluorescence; percent change from control (negative = decrease, positive = increase), % at 10 µM; hit rate 69% among 2,400; AID 488927;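 active means membrane potential signal moved up or down beyond 5 SD of buffer control wells, in both duplicate plates, actives on both sides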;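 further: plate controls were assay buffer wells for no effect and DAMGO maximal-effect wells for full effect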
TRPC4/MOR inh 2 = mouse TRPC4 off-target activity of TRPC6 modulators, second screen | shares compounds with TRPC6 inh | inhibition, % at 10 µM | HEK293 TRPC4/mu-opioid, membrane potential dye fluorescence; stimulated with maximal-effect DAMGO | AID 488928 | hit rate 55% among 2,400;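 active means drop in membrane potential signal beyond 5 SD of the control wells in both duplicate plates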;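 further: TRPC4 counter screen for TRPC6 hits run under conditions tuned for TRPC6 not TRPC4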
TRPC6 inh conf = mouse TRPC6 inhibitor confirmation; shares compounds with TRPC6 inh; HEK293-TRPC6, membrane potential dye, ACh-evoked depolarization; inhibition, % at 10 µM; hit rate 43% among 3,300; AID 488960;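 active means fluorescence ratio falls more than 5 SD below the full-stimulation control mean, in both duplicate runs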;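 further: integrated fluorescence ratio of peak minus minimum over baseline after agonist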
TRPC6 act confirm = confirmation of mouse TRPC6 activators; activation, % at 10 µM; shares compounds with TRPC6 inh; hit rate 11% among 2,800; HEK293-TRPC6 membrane potential dye fluorescence, FDSS;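 active means ratio signal rise beyond 5 SD above unstimulated control wells' mean, seen in both duplicate runs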;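 further: plate controls were buffer EC0 wells for no effect and acetylcholine ECmax response for full effect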
* marks the source's active call; other numbers are inactive results; i = inactive; . = no result shown; + = active, no number.

SMILES	TRPC4 inh	Platelet DG rel	TRPC6 activator	TRPC6 inh	TRPC4 agonist	TRPC4 potent	HEK293 MPD ctr-2	HEK293 MPD ctr 2-2	TRPC4/MOR mod	TRPC4/MOR inh 2	TRPC6 inh conf	TRPC6 act confirm	others
CN1CCN(C(N)=NC(=O)c2ccccc2)CC1	i	4	i	i	i	i	.	.	.	.	.	.
CCOC(=O)C1(Cc2ccccc2)CCN(Cc2cccc3nccnc23)CC1	i	0	i	i	i	i	.	.	.	.	.	.
CCOC(=O)CN1C(=O)NC(C)(c2ccc(OC(F)F)cc2)C1=O (stereo unspecified)	i	3	i	i	i	i	.	.	.	.	.	.
OC(CNCC1CCCO1)Cn1c2ccccc2c2ccccc21 (stereo unspecified)	i	-4	i	-6.5*	i	i	312%*	73%*	36%*	65%*	84%*	.
CCOC(=O)c1c(NCC(C)C)c2ccccc2[nH]c1=O	i	2	i	i	i	i	.	.	.	.	.	.
CN(C)S(=O)(=O)c1cccc(C(=O)NCCNC(=O)c2cccc(S(=O)(=O)N(C)C)c2)c1	i	7	i	i	i	i	.	.	.	.	.	.
Nc1ccccc1Nc1nc2ccccc2[nH]1	i	-7	i	-5.5*	i	i	340%*	i	88%*	i	i	.
NS(=O)(=O)c1ccc(CCNC(=O)COC(=O)/C=C/c2ccc(Cl)cc2)cc1	i	0	i	-5.4*	i	i	i	i	i	i	i	i
Cc1ccccc1C(=O)N1CCC(n2nccc2NC(=O)CCOc2ccccc2)CC1	i	3	i	i	i	i	.	.	.	.	.	.
CCCCNC(=O)CCC(=O)Nc1ccc2nc(N3CCCCC3)cc(C)c2c1	i	-3	i	i	i	i	.	.	.	.	.	.
CC(=O)Nc1ccc(CN2CCc3c([nH]c4ccccc34)C2c2ccccn2)cc1 (stereo unspecified)	i	7	i	-7.3*	54*	i	i	i	66%*	70%*	i	i
COc1ccc2c(c1)c(C)cc[n+]2Cc1ccccc1	i	-2	i	-5.2*	i	i	-260%*	i	-48%*	52%*	48%*	i
COC(=O)c1c(N)n(CCCN2CCOCC2)c2nc3ccccc3nc12	i	-2	i	-5.1*	i	i	-72%*	i	-16%*	i	i	i
S=C(NCCN1CCOCC1)N/N=C/c1c2ccccc2cc2ccccc12	i	-3	i	-5.2*	i	i	260%*	i	-22%*	i	i	i
COc1ccc(CCn2c(=N)c(C(=O)NCc3ccco3)cc3c(=O)n4ccccc4nc32)cc1	i	-7	i	-5.9*	i	i	-164%*	i	-36%*	i	i	i
CCOCCCNC(=S)Nc1ccc2nc(N3CCCC3)cc(C)c2c1	i	15	i	-5.6*	i	i	-138%*	i	-26%*	40%*	44%*	i
CN1CCCN=C1COC(=O)C(O)(c1ccccc1)C1CCCCC1 (stereo unspecified)	i	-2	i	-7*	i	i	.	.	.	.	91%*	i	TRPC4 sel inh 2=i;TRPC4 spec=0.2%*;HEK293 MPD ctr 2-1=36%*;HEK293 MPD ctr-1=i
O=C1C=CC(=O)N1c1ccc(Sc2ccc([N+](=O)[O-])cc2)cc1	i	8	i	i	i	i	.	.	.	.	.	.
Cc1ccc(S(=O)(=O)NCCNc2ccc([N+](=O)[O-])cc2)cc1	i	-2	i	-5.6*	i	i	i	i	-14%*	i	i	i
CCCCC(CC)CNC(=O)C1CC=CCC1C(=O)O (stereo unspecified)	i	-3	i	i	i	i	.	.	.	.	.	.
CN1CCN(CCCN(Cc2cccs2)C(=S)Nc2ccc(Cl)cc2)CC1	i	-1	i	i	i	i	.	.	.	.	.	.
COc1ccc(OC)c(CNC(=O)C2CCN(S(C)(=O)=O)CC2)c1	i	40	i	i	i	i	.	.	.	.	.	.
Cc1ccc(-c2[nH]ncc2C(=O)c2ccc(Br)cc2)c(O)c1	i	-20	i	i	i	i	.	.	.	.	.	.
c1ccc(-c2cnnc(N3CCCCC3)n2)cc1	i	1	i	-6.9*	i	i	.	.	.	.	72%*	.	TRPC4 sel inh 2=i;TRPC4 spec=0.7%*;HEK293 MPD ctr 2-1=i;HEK293 MPD ctr-1=i
CCOC(=O)c1c(CNc2ccncc2)n(C)c2cc(Br)c(O)cc12	i	-5	i	-8.3*	i	i	.	.	.	.	60%*	i	TRPC4 sel inh 2=70%*;TRPC4 spec=-27%*;HEK293 MPD ctr 2-1=-46%*;HEK293 MPD ctr-1=-370%*
COc1ccc(NC(=O)C2CCCN(CCCc3ccccc3)C2)cc1OCC(C)C (stereo unspecified)	i	10	i	-7.3*	i	i	.	.	.	.	i	i	TRPC4 sel inh 2=76%*;TRPC4 spec=i;HEK293 MPD ctr 2-1=226%*;HEK293 MPD ctr-1=i
